Assay results reported in ChEMBL document CHEMBL1158052, “Tripfordines A-C, sesquiterpene pyridine alkaloids from Tripterygium wilfordii, and structure anti-HIV activity relationships of Tripterygium alkaloids” (J Nat Prod, 2006).
≈ marks a conversion by molar mass, not a printed value. Calls of active or inactive are those of the source. No cut-off for these calls is given here.

Assays:
[1] = tested on: Human immunodeficiency virus 1; assay: Antiviral activity against HIV1 infected human H9 lymphocytes assessed as suppression of viral replication; assay type: functional, organism-based
Outline: (§1)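 EC50 is the sample concentration that suppresses HIV replication by 50%. Cytotoxic IC50 is the concentration toxic to 50% of mock-infected cells. Therapeutic index is IC50 divided by EC50.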

[2] = Therapeutic index, ratio of IC50 for human H9 lymphocytes to EC50 for HIV1; details: HIV-1, read-out: Ratio IC50/EC50; outline: as §1
A-431 = assay: Cytotoxicity against human A431 cells; assay type: functional, cell-based
HCT-8 = assay: Cytotoxicity against human HCT8 cells; assay type: functional, cell-based
PC-3 = assay: Cytotoxicity against human PC-3 cells; assay type: functional, cell-based
H9 = assay: Cytotoxicity against mock-infected human H9 lymphocytes; assay type: cell-based
Outline: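 Mock-infected cells, run alongside the HIV replication suppression assay, were exposed to test sample. IC50 was taken as the concentration toxic to 50% of the mock-infected cells.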

A549 = assay: Cytotoxicity against human A549 cells; assay type: functional, cell-based
[3] = Cytotoxicity against human AR751 cells; assay type: functional, cell-based
LNCaP = assay: Cytotoxicity against human LNCAP cells; assay type: functional, cell-based

Compound | EC50 [1] | Activity [1] | selectivity ratio [2] | further results
CC(=O)OC[C@]12[C@H](OC(C)=O)[C@H](OC(C)=O)[C@@H]3[C@@H](OC(=O)c4ccccc4)[C@@]14O[C@@]3(C)COC(=O)c1cccnc1C(C)C(C)C(=O)O[C@@H]([C@H](OC(C)=O)[C@@H]2OC(C)=O)[C@]4(C)O (some centres undefined) | 0.9 µg/mL (≈ 1.04 µM) | – | – | –
CC(=O)OC[C@]12[C@H](OC(C)=O)[C@H](OC(C)=O)[C@@H]3[C@@H](OC(=O)c4ccccc4)[C@@]14O[C@@]3(C)COC(=O)c1cccnc1C(C)C(C)C(=O)O[C@@H]([C@H](OC(=O)c1cccnc1)[C@@H]2OC(C)=O)[C@]4(C)O (some centres undefined) | – | inactive | – | –
CC(=O)OC[C@]12[C@H](OC(C)=O)[C@H](OC(C)=O)[C@@H]3[C@@H](OC(C)=O)[C@@]14O[C@@]3(C)COC(=O)c1cccnc1CCC(C)C(=O)O[C@@H]([C@H](OC(=O)c1ccccc1)[C@@H]2OC(C)=O)[C@]4(C)O (some centres undefined) | – | inactive | – | –
CC(=O)OC[C@]12[C@H](OC(C)=O)[C@H](OC(C)=O)[C@@H]3[C@@H](OC(C)=O)[C@@]14O[C@@]3(C)COC(=O)c1cccnc1CCC(C)C(=O)O[C@@H]([C@H](OC(=O)c1ccco1)[C@@H]2OC(C)=O)[C@]4(C)O (some centres undefined) | – | inactive | – | –
CC(=O)O[C@@H]1[C@@H]2[C@@H](OC(C)=O)[C@@]34O[C@@]2(C)COC(=O)c2cnccc2C(C)C(C)C(=O)O[C@@H]([C@H](OC(C)=O)[C@H](OC(C)=O)[C@@]3(COC(=O)c2ccco2)[C@@H]1OC(C)=O)[C@]4(C)O (some centres undefined) | – | inactive | – | –
CC(=O)OC[C@]12[C@H](OC(C)=O)[C@H](OC(C)=O)[C@@H]3[C@@H](OC(C)=O)[C@@]14O[C@@]3(C)COC(=O)c1cccnc1C(C)C(C)C(=O)O[C@@H]([C@H](OC(C)=O)[C@@H]2OC(C)=O)[C@]4(C)O (some centres undefined) [EUONYMINE] | 0.2 µg/mL (≈ 0.248 µM) | – | – | –
CC(=O)OC[C@]12[C@H](OC(C)=O)[C@H](OC(C)=O)[C@@H]3[C@@H](OC(C)=O)[C@@]14O[C@@]3(C)COC(=O)c1cccnc1C(C)C(C)C(=O)O[C@@H]([C@H](OC(=O)c1ccccc1)[C@@H]2OC(C)=O)[C@@]4(C)O (some centres undefined) [FORRESTINE] | – | – | > 208 | –
CC(=O)O[C@@H]1[C@@H]2[C@@H](OC(C)=O)[C@@]34O[C@@]2(C)COC(=O)c2cnccc2C(C)C(C)(O)C(=O)O[C@@H]([C@H](OC(C)=O)[C@H](OC(C)=O)[C@@]3(COC(=O)c2ccco2)[C@@H]1OC(C)=O)[C@]4(C)O (some centres undefined) [HYPOGLAUNINE A] | – | – | > 769 | –
CC(=O)OC[C@]12[C@H](OC(C)=O)[C@H](OC(C)=O)[C@@H]3[C@@H](OC(C)=O)[C@@]14O[C@@]3(C)COC(=O)c1cnccc1C(C)C(C)(O)C(=O)O[C@@H]([C@H](OC(=O)c1ccco1)[C@@H]2OC(C)=O)[C@]4(C)O (some centres undefined) [HYPOGLAUNINE B] | 0.1 µg/mL (≈ 0.114 µM) | – | > 1000 | –
CC(=O)OC[C@]12[C@H](OC(C)=O)[C@H](OC(C)=O)[C@@H]3[C@@H](OC(=O)c4ccco4)[C@@]14O[C@@]3(C)COC(=O)c1cccnc1C(C)C(C)C(=O)O[C@@H]([C@H](OC(C)=O)[C@@H]2OC(C)=O)[C@]4(C)O (some centres undefined) [HYPONINE A] | 1 µg/mL (≈ 1.17 µM) | – | – | –
CC(=O)O[C@@H]1[C@H](OC(C)=O)[C@@]2(COC(=O)c3ccco3)[C@H](OC(C)=O)C(=O)[C@@H]3[C@@H](OC(C)=O)[C@@]24O[C@@]3(C)COC(=O)c2cccnc2C(C)C(C)C(=O)O[C@@H]1[C@]4(C)O (some centres undefined) [HYPONINE B] | 0.1 µg/mL (≈ 0.123 µM) | – | > 1000 | –
CC(=O)OC[C@]12[C@H](OC(C)=O)[C@H](OC(C)=O)[C@@H]3[C@@H](OC(C)=O)[C@@]14O[C@@]3(C)COC(=O)c1cccnc1C(C)C(C)C(=O)O[C@@H]([C@H](OC(=O)c1ccco1)[C@@H]2OC(C)=O)[C@]4(C)O (some centres undefined) [HYPONINE F] | – | – | > 2.8 | –
CC(=O)OC[C@]12[C@H](OC(C)=O)[C@H](OC(C)=O)[C@@H]3[C@@H](O)[C@@]14O[C@@]3(C)COC(=O)c1cccnc1C(C)C(C)C(=O)O[C@@H]([C@H](OC(C)=O)[C@@H]2OC(C)=O)[C@]4(C)O (some centres undefined) [NEOEUONYMINE] | 0.88 µg/mL (≈ 1.15 µM) | – | > 113 | –
CC(=O)OC[C@]12[C@H](OC(C)=O)[C@H](OC(C)=O)[C@@H]3[C@@H](OC(C)=O)[C@@]14O[C@@]3(C)COC(=O)c1cccnc1CCC(C)(O)C(=O)O[C@@H]([C@H](O)[C@@H]2OC(C)=O)[C@@]4(C)O (some centres undefined) [TRIPFORDINE A] | 13.4 µg/mL (≈ 17.2 µM) | – | 1.9 | IC50 (A-431): > 4 µg/mL; IC50 (HCT-8): > 4 µg/mL; IC50 (PC-3): > 4 µg/mL; IC50 (H9): > 25 µg/mL; IC50 (A549): > 4 µg/mL; IC50 [3]: > 4 µg/mL; IC50 (LNCaP): > 4 µg/mL
CC(=O)OC[C@]12[C@H](OC(C)=O)[C@H](OC(C)=O)[C@@H]3[C@@H](O)[C@@]14O[C@@]3(C)COC(=O)c1cccnc1CCC(C)C(=O)O[C@@H]([C@H](OC(C)=O)[C@@H]2OC(C)=O)[C@@]4(C)O (some centres undefined) [TRIPFORDINE B] | – | inactive | – | IC50 (A-431): > 4 µg/mL; IC50 (HCT-8): > 4 µg/mL; IC50 (PC-3): > 4 µg/mL; IC50 (H9): > 25 µg/mL; IC50 (A549): > 4 µg/mL; IC50 [3]: > 4 µg/mL; IC50 (LNCaP): > 4 µg/mL
CC(=O)OC[C@]12[C@H](OC(C)=O)[C@H](OC(C)=O)[C@@H]3[C@@H](O)[C@@]14O[C@@]3(C)COC(=O)c1cnccc1C(C)C(C)C(=O)O[C@@H]([C@H](OC(C)=O)[C@@H]2OC(C)=O)[C@@]4(C)O (some centres undefined) [TRIPFORDINE C] | – | inactive | – | IC50 (A-431): > 4 µg/mL; IC50 (HCT-8): > 4 µg/mL; IC50 (PC-3): > 4 µg/mL; IC50 (H9): > 25 µg/mL; IC50 (A549): > 4 µg/mL; IC50 [3]: > 4 µg/mL; IC50 (LNCaP): > 4 µg/mL
COC(=O)C[C@@H]1C(=O)CCC(C)C(=O)O[C@@H]2[C@@H]3[C@@H](OC(C)=O)[C@@]45O[C@@]3(C)COC(=O)c3cccnc3C(C)C(C)C(=O)O[C@@H]([C@H](OC(C)=O)[C@H](OC(C)=O)[C@@]4(COC1=O)[C@@H]2OC(C)=O)[C@]5(C)O (some centres undefined) [TRIPTONINE A] | 2.5 µg/mL (≈ 2.64 µM) | – | > 39.4 | –
COC(=O)C[C@@H]1C(=O)CC[C@H](C)C(=O)O[C@@H]2[C@@H]3[C@@H](OC(C)=O)[C@@]45O[C@@]3(C)COC(=O)c3cnccc3[C@@H](C)[C@@H](O)C(=O)O[C@@H]([C@H](OC(C)=O)[C@H](OC(C)=O)[C@@]4(COC1=O)[C@@H]2OC(C)=O)[C@]5(C)O [TRIPTONINE B] | < 0.1 µg/mL | – | > 1000 | –
CC(=O)OC[C@]12[C@H](OC(C)=O)[C@H](OC(C)=O)[C@@H]3[C@@H](OC(C)=O)[C@@]14O[C@@]3(C)COC(=O)c1cccnc1CCC(C)(O)C(=O)O[C@@H]([C@H](OC(=O)c1ccccc1)[C@@H]2OC(C)=O)[C@]4(C)O (some centres undefined) [WILFORDINE] | < 0.1 µg/mL | – | > 200 | –
CC(=O)OC[C@]12[C@H](OC(C)=O)[C@H](OC(C)=O)[C@@H]3[C@@H](OC(C)=O)[C@@]14O[C@@]3(C)COC(=O)c1cccnc1CCC(C)(O)C(=O)O[C@@H]([C@H](OC(=O)c1ccco1)[C@@H]2OC(C)=O)[C@]4(C)O (some centres undefined) [WILFORTRINE] | < 0.1 µg/mL | – | > 1000 | –
